Source: ChEMBL document CHEMBL2331206, “Genomics-guided discovery of thailanstatins A, B, and C As pre-mRNA splicing inhibitors and antiproliferative agents from Burkholderia thailandensis MSMB43” (J Nat Prod, 2013)
pIC50: −log10 of the molar value.

Columns and labels:
[1] = Stability of the compound in phosphate buffer at pH 7 at 37 degC by HPLC; format: physicochemical
[2] = Stability of the compound in phosphate buffer assessed as compound remaining after 8 to 78 hrs at pH 7.4 at 37 degC by HPLC; format: physicochemical
In short: (§1)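 Compound (10 µL of 10 mM DMSO stock) added to 10 mL phosphate buffer pH 7.4 containing benzoic acid and DMSO, sealed and held at 37 °C. Samples (20 µL) analysed by reverse-phase C18 HPLC at multiple time points; half-life determined from remaining compound.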

[3] = test system: HEK293; assay: Inhibition of Pre-mRNA splicing in human HEK293 cells using biotin-labeled Ad2 pre-mRNA by exonjunction complex (EJC) immunoprecipitation assay
[4] = test system: DU-145; assay: Antiproliferative activity against human DU145 cells assessed as growth inhibition measured after 48 hrs by MTT assay; format: functional; details: DU-145, 48 h
In short: (§2)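 Cells seeded at 10,000 or 15,000 per well, incubated overnight at 37 °C, then exposed to serial three-fold dilutions of compound (10 mM DMSO stocks) for 48 h at 37 °C. MTT added for 4 h at 37 °C, absorbance read at 570 and 690 nm. Viability = 100×(T−T0)/(C−T0) versus vehicle. Triplicate wells; GI50 from log concentration versus normalized viability.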

[5] = test system: MDA-MB-231; assay: Antiproliferative activity against human MDA-MB-231 cells assessed as growth inhibition measured after 48 hrs by MTT assay; format: functional; details: MDA-MB-231, 48 h; in short: as §2
[6] = Antiproliferative activity against human NCI-H232A cells assessed as growth inhibition measured after 48 hrs by MTT assay; format: functional; in short: as §2
[7] = test system: SK-OV-3; assay: Antiproliferative activity against human SKOV3 cells assessed as growth inhibition measured after 48 hrs by MTT assay; format: functional; details: SK-OV-3, 48 h; in short: as §2
[8] = test system: HEK293; assay: Inhibition of Pre-mRNA splicing in human HEK293 cells using p32-labeled CDC14-15 pre-mRNA by exonjunction complex (EJC) immunoprecipitation assay; format: functional, cell-based
[9] = Stability of the compound in phosphate buffer at pH 7.4 at 37 degC by HPLC; format: physicochemical; in short: as §1

Structure (SMILES) | half-life [1] [h] | Stability [2] [%] | pIC50 [3] | GI50 [4] [nM] | GI50 [5] [nM] | GI50 [6] [nM] | GI50 [7] [nM] | inhibition [8] | half-life [9] [h]
CC(=O)O[C@@H](C)/C=C\C(=O)N[C@@H]1C[C@H](C)[C@H](C/C=C(C)/C=C/[C@H]2O[C@](C)(O)C[C@@]3(CO3)[C@@H]2O)O[C@@H]1C | 4 | 38 | 6.24 | 1.05 | 2.1 | 1.94 | 1.06 | Dose-dependent effect | 8
CC(=O)O[C@@H](C)/C=C\C(=O)N[C@@H]1C[C@H](C)[C@H](C/C=C(C)/C=C/[C@H]2O[C@H](CC(=O)O)C[C@@]3(CO3)[C@@H]2O)O[C@@H]1C [THAILANSTATIN A] |  | 65 | 6.19 | 1.11 | 2.58 | 2.26 | 2.69 |  | > 78
CC(=O)O[C@@H](C)/C=C\C(=O)N[C@@H]1C[C@H](C)[C@H](C/C=C(C)/C=C/[C@H]2O[C@H](CC(=O)O)C[C@@](O)(CCl)[C@@H]2O)O[C@@H]1C [THAILANSTATIN B] |  |  | 5.21 | 3 | 6.22 | 2.5 | 4.94 |  | 19
CC(/C=C/[C@H]1O[C@H](CC(=O)O)C[C@@](O)(CCl)[C@@H]1O)=C\C[C@@H]1O[C@H](C)[C@H](NC(=O)/C=C\[C@H](C)OC(=O)C(C)C)C[C@@H]1C [THAILANSTATIN C] |  |  | 5.16 | 2.98 | 8.82 | 3.67 | 5.57 |  | 25
